Type in all cases: functional
Test [1] has as its system Staphylococcus aureus. In words: Antibacterial activity against linezolid-resistant Staphylococcus aureus NRS271 assessed as growth inhibition by CLSI broth microdilution method. An outline of the steps:
(§1)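 MIC by CLSI broth microdilution in cation-adjusted Mueller-Hinton broth. Lowest concentration inhibiting growth taken as MIC.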

Test [2] concerns Enterococcus faecium. In words: Ratio of linezolid MIC to compound MIC for Enterococcus faecium SR7940 clinical isolate.
For test [3], the system named is Staphylococcus aureus. In words: Ratio of linezolid ED50 to compound ED50 for methicillin-resistant Staphylococcus aureus SR3637 infected in po dosed JCL/ICR mouse systemic infection model. In outline: (§2)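 Five-week-old male JCL/ICR mice (20–25 g), five per group, infected intraperitoneally with 0.5 or 1.0 mL bacterial suspension (about 100 times the 50% lethal dose). Test and reference compounds given intravenously or orally 1 h after infection. Mortality followed over 7 days; ED50 with 95% confidence limits by the logit method.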

The subject of test [4] is Staphylococcus aureus. As to the kind of experiment: Antibacterial activity against Staphylococcus aureus SR20549 clinical isolate assessed as growth inhibition by CLSI broth microdilution method. An outline of the steps: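 MIC by CLSI broth microdilution in cation-adjusted Mueller-Hinton broth; S. pneumoniae medium supplemented with 5% lysed horse blood.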
The subject of test [5] is Enterococcus faecium. In words: Ratio of eperezolid MIC to compound MIC for Enterococcus faecium SR7940 clinical isolate.
For test [6], the system named is Haemophilus influenzae. As to the kind of experiment: Antibacterial activity against Haemophilus influenzae SR27914 clinical isolate assessed as growth inhibition by CLSI broth microdilution method. An outline of the steps: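 MIC by CLSI broth microdilution using Haemophilus test medium.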
The test system of test [7] is Staphylococcus aureus. As to the kind of experiment: Ratio of eperezolid MIC to compound MIC for Staphylococcus aureus Smith.
A further test deals with Moraxella catarrhalis. In words: Ratio of eperezolid MIC to compound MIC for Moraxella catarrhalis SR26840 clinical isolate.
Test [8] has as its system Enterococcus faecalis. In words: Ratio of eperezolid MIC to compound MIC for Enterococcus faecalis SR1004 clinical isolate.
For test [9], the system named is Staphylococcus aureus. In words: Antibacterial activity against methicillin-resistant Staphylococcus aureus SR3637 infected in JCL/ICR mouse systemic infection model assessed as mortality administered as iv measured over 7 days. The settings on record: 168 h. An outline of the steps:
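Five-week-old male JCL/ICR mice (20–25 g), five per group. Infected intraperitoneally with 0.5 or 1.0 mL bacterial suspension (about 100× LD50). Intravenous dosing 1 h post-infection. Mortality followed 7 days; ED50 with 95% confidence limits by logit method.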

Test [10] concerns Staphylococcus aureus. In words: Antibacterial activity against methicillin-resistant Staphylococcus aureus SR3637 assessed as growth inhibition by CLSI broth microdilution method. An outline of the steps:
as §1

Test [11] concerns Streptococcus pneumoniae. As to the kind of experiment: Ratio of linezolid MIC to compound MIC for Streptococcus pneumoniae SR26207 clinical isolate.
The subject of test [12] is Haemophilus influenzae. As to the kind of experiment: Ratio of eperezolid MIC to compound MIC for Haemophilus influenzae SR27914 clinical isolate.
Test [13] has as its system Staphylococcus aureus. As to the kind of experiment: Ratio of eperezolid MIC to compound MIC for Staphylococcus aureus SR20549 clinical isolate.
In test [14] the test system is Streptococcus pneumoniae. In words: Ratio of eperezolid MIC to compound MIC for Streptococcus pneumoniae SR26207 clinical isolate.
The subject of test [15] is Enterococcus faecalis. As to the kind of experiment: Ratio of linezolid MIC to compound MIC for Enterococcus faecalis SR1004 clinical isolate.
In test [16] the test system is Staphylococcus aureus. In words: Ratio of linezolid ED50 to compound ED50 for methicillin-resistant Staphylococcus aureus SR3637 infected in iv dosed JCL/ICR mouse systemic infection model. In outline: as §2

The values below come from ChEMBL document CHEMBL2375276, “Antibacterial oxazolidinone analogues having a N-hydroxyacetyl-substituted seven-membered [1,2,5]triazepane or [1,2,5]oxadiazepane C-ring unit” (Eur J Med Chem, 2013).

In brackets after ≈: the same amount, converted by molar mass.

Regarding `COC(=S)NC[C@H]1CN(c2ccc(N3CCNN(C(=O)CO)CC3)c(F)c2)C(=O)O1`, the MIC in the test with Staphylococcus aureus [1] stood at 2 µg/mL (≈ 4.53 µM); in the test on Staphylococcus aureus [4] it was 0.25 µg/mL (≈ 0.566 µM); with Haemophilus influenzae [6], 4 µg/mL (≈ 9.06 µM); with Staphylococcus aureus [10] it was 0.25 µg/mL (≈ 0.566 µM). In addition, the Ratio with Enterococcus faecium [2], with Enterococcus faecium [5], in the test with Staphylococcus aureus [7], in the test with Moraxella catarrhalis, with Enterococcus faecalis [8] and with Streptococcus pneumoniae [11] was 4 throughout. Besides, the Ratio in the test on Haemophilus influenzae [12], in the test with Staphylococcus aureus [13], with Streptococcus pneumoniae [14] and in the test with Enterococcus faecalis [15] was 4 each time. For the same molecule, the entries for the “Ratio ED50” value with Staphylococcus aureus [3] and with Staphylococcus aureus [16] were 2 and 3, respectively. Moreover, the ED50 with Staphylococcus aureus [9] is 0.94 mg/kg.

As to `COC(=S)NC[C@H]1CN(c2cc(F)c(N3CCNN(C(=O)CO)CC3)c(F)c2)C(=O)O1`, the MIC in the test on Staphylococcus aureus [1] is 2 µg/mL (≈ 4.35 µM); with Staphylococcus aureus [4] it was 0.25 µg/mL (≈ 0.544 µM); in the test with Haemophilus influenzae [6] it was 4 µg/mL (≈ 8.71 µM); in the test on Staphylococcus aureus [10], 0.25 µg/mL (≈ 0.544 µM). For the same molecule, the Ratio in the test with Enterococcus faecium [2], in the test with Enterococcus faecium [5], in the test with Staphylococcus aureus [7], in the test on Moraxella catarrhalis, with Enterococcus faecalis [8] and with Streptococcus pneumoniae [11] was 4 each time. In addition, the Ratio with Haemophilus influenzae [12], with Staphylococcus aureus [13], in the test on Streptococcus pneumoniae [14] and in the test with Enterococcus faecalis [15] was 4 in each case. For the same molecule, the ED50 with Staphylococcus aureus [9] was found to be 0.77 mg/kg.
